Usually MIC stands for the least concentration at which growth counts as inhibited. As a reminder, the IC50 is the point on the concentration scale where inhibition reaches its midpoint.

Converted amounts (≈) assume the structure as drawn.

For one assay, the system named is Klebsiella pneumoniae. As to the kind of experiment: Antimicrobial activity against Klebsiella pneumoniae ATCC 10031 by agar dilution method. The class given is functional. Particulars: Klebsiella pneumoniae, ATCC 10031; read-out: MIC. An outline of the steps:
(§1)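 Read-out is the minimal inhibitory concentration, found by agar dilution against the named strain.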
On the technique in general: In agar dilution the substance is mixed into plates at graded concentrations.

In another assay the test system is Staphylococcus aureus. Kind of assay: Antimicrobial activity against Staphylococcus aureus ATCC 6538P by agar dilution method. Type of assay: functional. The note with it: Staphylococcus aureus, ATCC 6538P; read-out: MIC. In a few lines: as §1
A further assay has as its system Bacillus spizizenii. As to the kind of experiment: Antimicrobial activity against Bacillus subtilis ATCC 6633 by agar dilution method. Type of assay: functional. Particulars: Bacillus spizizenii, ATCC 6633; read-out: MIC. An outline of the steps: as §1
Assay [1] concerns the target Bacterial 70S ribosome (Bacteria) (UniProt P0A7V0+P60723+P0AG67+P0A7R5+P0A7R9+P0A7S3+P0A7S9+P0AG59+P0ADZ4+P0A7T3+P0AG63+P0A7T7+P0A7U3+P0A7U7+P68679+P0A7V3+P0A7V8+P0A7W1+P02358+P02359+P0A7W7+P0A7X3+P0A7J3+P0A7J7+P0AA10+P0ADY3+P02413+P0ADY7+P0AG44+P0C018+P0A7K6+P0A7L0+P0A7L3+P0AG48+P61175+P0ADZ0+P60624+P68919+P0A7L8+P0A7M2+P0A7M6+P60422+P0AG51+P0A7N1+P0A7M9+P0A7N4+P0A7N9+P0A7P5+P0A7Q1+Q2EEQ2+P0A7Q6+P60438+P62399+P0AG55+P0A7K2). As to the kind of experiment: (§2) Displacement of [14C]erythromycin from Escherichia coli ribosomes after 30 mins by scintillation spectrometer analysis. An outline of the steps:
(§3)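 NH4Cl-washed E. coli ribosomes with [14C]erythromycin A and varied competitor concentrations in 0.01 M Tris-HCl pH 7.2, 0.1 M KCl, 0.004 M MgCl2, 0.01 M NH4Cl. Incubated 30 min at 24 °C, stopped by dilution in cold Tris/KCl/MgCl2 buffer, membrane-filtered, washed three times, dried, scintillation counted. Reports the concentration giving 50% inhibition of binding.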
In general terms: Loss of bound radioactivity is the signal in a displacement assay; it reports binding, not function.

The target of another assay is Bacterial 70S ribosome. The description is as §2. In a few lines: as §3

For `CCCC(=O)O[C@H]1[C@H](C)O[C@@H](O[C@H]2[C@H](N(C)C)[C@@H](OC(=O)CCCC(=O)O)[C@H](O[C@H]3[C@@H](CC=O)C[C@@H](C)[C@@H](O)/C=C/C=C/C[C@@H](C)OC(=O)C[C@@H](O)[C@@H]3OC)O[C@@H]2C)C[C@@]1(C)O`, the MIC with Klebsiella pneumoniae stood at 25 µg/mL (≈ 28.2 µM); in the assay with Staphylococcus aureus it was 0.8 µg/mL (≈ 0.903 µM); in the assay with Bacillus spizizenii, 0.8 µg/mL (≈ 0.903 µM). In assay [1], this compound registered a pK50 of 5. The compound further registered an IC50 at Bacterial 70S ribosome of 9.3 µM.

In the case of `CCCC(=O)O[C@H]1[C@H](C)O[C@@H](O[C@H]2[C@H](N(C)C)[C@@H](OC(C)=O)[C@H](O[C@H]3[C@@H](CC=O)C[C@@H](C)[C@@H](OC(C)=O)/C=C/C=C/C[C@@H](C)OC(=O)C[C@@H](O)[C@@H]3OC)O[C@@H]2C)C[C@@]1(C)O`, the MIC came to 100 µg/mL (≈ 117 µM) in the assay with Klebsiella pneumoniae, 1.6 µg/mL (≈ 1.87 µM) with Staphylococcus aureus and 0.8 µg/mL (≈ 0.935 µM) with Bacillus spizizenii. For the same compound, in assay [1], the pK50 worked out at 4.6. On Bacterial 70S ribosome, this compound returned an IC50 of 23.4 µM.

Take `CCC(=O)O[C@H]1[C@H](C)O[C@@H](O[C@H]2[C@H](N(C)C)[C@@H](O)[C@H](O[C@H]3[C@@H](CC=O)C[C@@H](C)[C@@H](O)/C=C/C=C/C[C@@H](C)OC(=O)C[C@@H](OC(C)=O)[C@@H]3OC)O[C@@H]2C)C[C@@]1(C)O`: the values for the MIC in the assay with Klebsiella pneumoniae, in the assay on Staphylococcus aureus and in the assay on Bacillus spizizenii were 50 µg/mL (≈ 62.5 µM), 1.6 µg/mL (≈ 2 µM) and 3.1 µg/mL (≈ 3.88 µM), respectively. Besides, the pK50 in assay [1] came to 5.7. The IC50 at Bacterial 70S ribosome came to 1.9 µM.

The record behind these values is ChEMBL document CHEMBL3244414, “Structure-activity relationships among the O-acyl derivatives of leucomycin. Correlation of minimal inhibitory concentrations with binding to Escherichia coli ribosomes” (J Med Chem, 1977).
